# CHT inh: human CHT choline transport inhibition | actives 0.86% (n = 310,000) | B-score at 10 µM | AID 488975 | CHT-expressing cells, membrane potential dye, choline response; active compounds read low;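 active means B-score over 3 SD under the library average, and starting fluorescence ratio not unusually high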;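 further: choline stimulus applied at its EC90 after an EC20 pre-addition; B-score computed on integrated fluorescence ratio after choline addition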
# Target sequence (Q9GZV3 whole entry, looked up): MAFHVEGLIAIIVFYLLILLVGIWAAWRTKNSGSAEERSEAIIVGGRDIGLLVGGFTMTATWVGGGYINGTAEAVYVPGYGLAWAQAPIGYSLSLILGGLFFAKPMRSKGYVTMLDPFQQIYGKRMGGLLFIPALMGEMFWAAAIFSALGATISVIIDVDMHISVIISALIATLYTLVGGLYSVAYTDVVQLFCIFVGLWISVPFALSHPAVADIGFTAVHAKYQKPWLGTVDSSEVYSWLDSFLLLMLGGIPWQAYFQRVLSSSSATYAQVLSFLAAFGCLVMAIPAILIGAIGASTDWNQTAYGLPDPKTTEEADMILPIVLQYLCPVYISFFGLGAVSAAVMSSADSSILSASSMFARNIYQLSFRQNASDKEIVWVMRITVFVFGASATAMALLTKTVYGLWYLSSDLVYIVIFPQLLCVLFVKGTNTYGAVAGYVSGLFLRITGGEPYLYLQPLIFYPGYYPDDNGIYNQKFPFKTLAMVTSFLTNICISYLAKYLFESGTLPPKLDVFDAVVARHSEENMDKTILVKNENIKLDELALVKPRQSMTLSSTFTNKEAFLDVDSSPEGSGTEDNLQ
# PolyA inhibitor: inhibitors of polyadenylation in S. cerevisiae; S. cerevisiae SKY197-pL101 polyadenylation reporter, beta-gal luminescence; efflux-impaired pdr1/pdr3 knockout yeast; score 100 = 6 SD above DMSO; actives 0.02% (n = 300,000); activity score, % at 12 µM;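 active means lowest replicate activity score at least 50, where 100 means six control SD above control mean; inconclusive means lowest score under 50 but half or more replicates reach 50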;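 further: yeast exposed to compound for 9 h at 30 °C; higher score means more reporter readthrough which indicates perturbed polyadenylation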
# CHT PAM: human CHT allosteric activation | Q9GZV3 | actives 0.49% (n = 310,000) | CHT-expressing cells, membrane potential dye, choline EC20; active compounds read high; LV-AA mutant CHT in HEK293 cells | B-score at 10 µM | AID 488977;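 active means initial fluorescence not abnormally high and integrated response B-score, plate-corrected, over 3 SD above library mean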
# T cruzi repl: blocks replication of Trypanosoma cruzi | T. cruzi beta-gal in NIH3T3, luminescence, 90 h | actives 1.4% (n = 300,000) | inhibition, % (no concentration beside the values) | AID 1885;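 active means mean inhibition across valid replicates above about 55%, limit read from the data; inconclusive means mean below that limit but half or more replicates reach it; inactive means mean below it, under half of replicates reach it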;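 further: signal also drops with host cell toxicity which is not excluded here; 0% = plate median of DMSO wells and 100% = zero luminescence signal; higher percent means less beta-gal luminescence so fewer parasites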
#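 Assay system: NIH/3T3 fibroblasts plus reporter T. cruzi. Amount: NIH/3T3 cells, 5,000 per well. Buffer or medium: DMEM, 2% fetal bovine serum. Doses: compound pinned at 50 nL/well, DMSO. Schedule: ≥90 h infection period, 3 h prior cell attachment. Signal: luminescent β-galactosidase signal after 60 min lysis. Read-out: parasite load inhibition, %.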
# * = called active by the depositor; i = inactive; ? = inconclusive; . = no result shown. This is a sample that favours compounds with a hit; in the whole collection about 2.6% have one here.
SMILES,CHT inh,PolyA inhibitor,CHT PAM,T cruzi repl
CC(C)CN1CCCC(N2CCN(c3cccc(Cl)c3)CC2)C1 (stereo not given),i,-12.1,i,65.1*
CCc1ccc(CNC(=O)CCCC(=O)n2nc(C)c3ccccc32)cc1,i,-12.8,i,1.9
NC(CCCCc1ccccc1)c1cccc2ccccc12 (stereo not given),i,10.9,10.5*,10.7
CCCn1c(SCC(=O)Nc2cccc(S(=O)(=O)NC3=NCCCCC3)c2)nc2ccccc2c1=O,i,-6.1,i,9.6
O=C(Nc1ncc(Cc2cccc(C(F)(F)F)c2)s1)c1ccc(-c2cccc([N+](=O)[O-])c2)o1,i,-3.8,i,61.8*
CCN(c1ccccc1)S(=O)(=O)c1ccc(Cl)c(NC(=O)CN(C)C2CCN(C)CC2)c1,i,9.0,i,56.4*
CCOC(=O)Cn1cnc2c(cnn2-c2ccccc2)c1=O,i,4.0,i,-3.3
O=C(COC(=O)c1ccc2c(c1[N+](=O)[O-])C(=O)c1ccccc1C2=O)NC1CC1,i,.,i,66.0*
O[C@@H]1CN(Cc2ccc(-n3cccn3)cc2)CC[C@H]1N1CCN(c2ccccc2F)CC1,i,-12.4,i,21.3
CC(C)(CO)NCc1cccc(OCc2ccc(Cl)cc2)c1,i,17.7,i,27.9
CN1CCN(CC2(O)CCN(S(=O)(=O)c3ccc(Cl)cc3)CC2)CC1,i,15.0,i,71.6*
O=C(Nc1nc(-c2ccccn2)cs1)c1cc2ccccc2o1,i,7.8,i,76.9*
CCn1c(SCc2ccccc2)nc2cc(S(N)(=O)=O)ccc21,i,40.6,i,4.6
COc1cc(NC(=S)NCCC(c2ccccc2)c2ccccc2)cc(OC)c1,i,3.6,i,61.6*
CCc1ccc2c(c1)C(c1ccc(N3CCOCC3)cc1)=NNC(c1ccncc1)=N2,i,-5.2,i,58.6*
COc1ccc(NC(=O)CN(C)S(=O)(=O)c2cnc[nH]2)cc1Cl,i,-18.4,i,36.8
CCn1c(=O)c(C(=O)NCCc2ccccc2)c(O)c2ccccc21,i,-1.7,i,21.5
CCN(CC)S(=O)(=O)c1ccc(C(=O)Nc2nnc(-c3ccco3)o2)cc1,i,5.8,i,-16.9
Cn1cccc1C(NC(=O)c1ccccc1)C(Cl)(Cl)Cl (stereo not given),i,-23.3,i,-15.3
Clc1ccc(COc2cccc(CNCc3ccncc3)c2)cc1,i,-73.7,i,70.1*
CC(C)c1ccc(N(CC(=O)NC2CCCC2)C(=O)CCC(=O)Nc2nccs2)cc1,i,24.3,i,10.7
NC(=O)c1ccc(/C=N/O)nc1,i,-5.7,i,-5.4
Cc1ccc(C)c(-c2nnc(NC(=O)CCS(=O)(=O)c3ccc(F)cc3)o2)c1,i,-15.3,i,0.4
CCOC(=O)C1=C(c2ccccc2)N=c2s/c(=C\c3cc(OC)c(OC)c(OC)c3)c(=O)n2C1c1cccs1 (stereo not given),i,6.0,i,63.3*
COc1cc(/C=C/c2ccc3cccc(O)c3n2)c(Br)cc1O,i,19.7,i,55.8*
SMILES,CHT inh,PolyA inhibitor,CHT PAM,T cruzi repl
COc1ccccc1CNC(=O)C(c1ccccc1)c1ccccc1,i,-6.7,i,11.3
Cc1ccc(S(=O)(=O)Nc2cc(S(=O)(=O)N3CCCCC3)ccc2N2CCOCC2)cc1,i,2.1,i,9.6
CCCn1c(N)c(N(CCOC)C(=O)c2cc(S(=O)(=O)N3CCCCCC3)ccc2OC)c(=O)[nH]c1=O,i,13.6,i,1.3
COc1ccc(S(=O)(=O)NCCCn2ccnc2)cc1C(C)(C)C,i,18.3,i,-6.9
CCOC(=O)c1c(C)nc(C)c(C(=O)OCC)c1-c1ccccc1,i,-6.6,i,13.2
Cc1ccc(SCC2(O)CCN(S(=O)(=O)c3ccc(Cl)cc3)CC2)cc1,i,19.0,i,11.1
O=C(N/N=C/c1ccc(-c2cccc(C(F)(F)F)c2)o1)c1cccc(F)c1,i,23.4,i,68.8*
O=C(c1cc(COc2c(F)cccc2F)on1)N1CCc2ccccc2C1,i,-4.9,i,1.7
CCOC(=O)C1(CC2CCCCO2)CCN(Cc2c(C)cc(C)cc2-n2cccn2)CC1 (stereo not given),i,?,i,4.8
Cc1ccccc1-n1c(SCC(=O)N/N=C/c2c(C)nn(-c3ccccc3)c2C)nc2ccccc2c1=O,i,6.9,i,56.4*
CN(Cc1ccc(Cl)s1)C(=O)CCl,i,-15.1,i,59.0*
Cc1ccc(C(=O)O)cc1N1C(=O)c2cccc3c([N+](=O)[O-])ccc(c23)C1=O,-5.01*,6.1,i,17.5
O=C(CSc1nc(=O)n2ccccc2n1)N1N=C(c2cccs2)CC1c1ccc(F)cc1 (stereo not given),i,8.0,i,58.5*
CN1CCC(N(C)CC(=O)Nc2cccc(Oc3ccccc3)c2)CC1,i,10.9,i,61.7*
O=c1cc(CN2CCN(Cc3ccc(F)cc3)C(CCO)C2)[nH]c2ccccc12 (stereo not given),i,-0.1,i,47.8
CCC(NC(=O)c1ccc([N+](=O)[O-])cc1[N+](=O)[O-])c1ccccc1 (stereo not given),i,9.7,i,58.2*
COC(=O)C1=C(N)N(c2ccccc2C(F)(F)F)C2=C(C(=O)CCC2)C1c1ccc2c(c1)OCO2 (stereo not given),i,-2.1,i,55.9*
O=C(Nc1nnc(S(=O)(=O)N2CCN(c3ccc(F)cc3)CC2)s1)c1ccco1,i,-11.5,i,-26.8
Cc1ccccc1NC(=O)CSc1nnc(C2CC2)n1CC1CCCO1 (stereo not given),i,15.0,i,7.7
S=C(Nc1ccccc1Cl)N(Cc1ccccc1)Cc1cccnc1,i,4.9,i,61.5*
Cc1ccc([N+](=O)[O-])cc1NC(=O)CN(C1CCCCC1)S(=O)(=O)c1ccc(Cl)cc1,.,-15.3,.,59.0*
O=[N+]([O-])c1ccc(C[n+]2cccc(O)c2)cc1,i,-5.4,i,-8.1
COc1ccc(/C=C/C(=O)Nc2ccc(NC(C)=O)cc2)cc1S(=O)(=O)N1CCOCC1,i,-1.9,i,-15.8
Cc1cccc(C(=O)C2CCN(S(=O)(=O)c3cccc(C(=O)O)c3)CC2)c1,.,-8.4,.,6.9
COc1ccc(OCCCC(=O)OCC(=O)c2ccc3c(c2)NC(=O)CO3)cc1,i,3.7,i,1.2
COC(=O)N(NC(=O)C(O)(c1ccccc1)c1ccccc1)c1ccccc1,i,1.3,i,-2.9
COc1cc(/C(C)=N/N2CCN(c3ccccc3OC)CC2)ccc1O,i,-10.3,i,-11.8
CC(C)Cc1ccc(CN2CCCC(NC(=O)CCn3cnnn3)C2)cc1 (stereo not given),i,2.4,i,56.0*
O=C(Nc1ccncc1)c1cc(S(=O)(=O)N2CCOCC2)ccc1Cl,i,-4.6,i,3.1

# Compound activity (PubChem)
